Experimental data from ChEMBL document CHEMBL3822380, “Simple avarone mimetics as selective agents against multidrug resistant cancer cells” (Eur J Med Chem, 2016).
pIC50: −log10 of the molar value. In brackets after ≈: the same amount, converted by molar mass. Activity calls are given as the source filed them.

How the values were obtained:
Micrococcus luteus [1] = experiment: Antibacterial activity against Micrococcus luteus ATCC 4698 by broth microdilution method; type: functional; settings: NCTC 2665
Outline: (§1)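 Broth microdilution per NCCLS. Compounds dissolved in DMSO as 10 mg/mL stock, diluted in Mueller Hinton broth (bacteria) or Sabouraud dextrose broth (fungi). Amikacin served as the positive control for bacteria and nystatin for fungi.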

Clostridium sporogenes = experiment: Antibacterial activity against Clostridium sporogenes ATCC 19404 by broth microdilution method; type: functional; outline: as §1
Escherichia coli = experiment: Antibacterial activity against Escherichia coli ATCC 25922 by broth microdilution method; type: functional; outline: as §1
Salmonella enteritidis = experiment: Antibacterial activity against Salmonella enterica subsp. enterica serovar Enteritidis ATCC 13076 by broth microdilution method; type: functional; outline: as §1
Pseudomonas aeruginosa = experiment: Antibacterial activity against Pseudomonas aeruginosa ATCC 9027 by broth microdilution method; type: functional; outline: as §1
Candida albicans = experiment: Antifungal activity against Candida albicans ATCC 10231 by broth microdilution method; type: functional; outline: as §1
Saccharomyces cerevisiae = experiment: Antifungal activity against Saccharomyces cerevisiae ATCC 9763 by broth microdilution method; type: functional; outline: as §1
Aspergillus brasiliensis = experiment: Antifungal activity against Aspergillus brasiliensis ATCC 16404 by broth microdilution method; type: functional; outline: as §1
NCI-H460 [2] = experiment: Cytotoxicity against human NCI-H460 cells after 72 hrs by MTT assay; type: functional, cell-based; settings: NCI-H460, 72 h
Outline: (§2)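 Seeding in 96-well plates at 1000 (NCI-H460), 2000 (NCI-H460/R) or 4000 (HaCaT) cells/well, treated after 24 h for 72 h. MTT at 0.4 mg/mL final, 4 h at 37 °C. Formazan dissolved in DMSO, absorbance read at 540 nm. Inhibition % = (1 − A treated/A untreated)×100. IC30 and IC50 obtained by linear regression.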

NCI-H460 [3] = experiment: Cytotoxicity against multidrug resistant human NCI-H460 cells after 72 hrs by MTT assay; type: functional, cell-based; settings: NCI-H460, 72 h; outline: as §2
HaCaT [4] = experiment: Cytotoxicity against human HaCaT cells after 72 hrs by MTT assay; type: cell-based; settings: for pIC50: Homo sapiens, HaCaT; for IC30: human, hacat; outline: as §2
Staphylococcus aureus = experiment: Antibacterial activity against Staphylococcus aureus ATCC 6538 by broth microdilution method; type: functional; outline: as §1
Bacillus spizizenii = experiment: Antibacterial activity against Bacillus subtilis ATCC 6633 by broth microdilution method; type: functional; outline: as §1
Micrococcus luteus [5] = experiment: Antibacterial activity against Micrococcus luteus ATCC 10240 by broth microdilution method; type: functional; outline: as §1
NCI-H460 [6] = experiment: Selectivity ratio of IC30/IC50 for human NCI-H460 cells to IC30/IC50 for multidrug resistant human NCI-H460 cells; type: functional
Outline: (§3)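 Fold threshold of 1.5 used to call selectivity to cancer cells, resistance, or selectivity to MDR cells.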

Proteus hauseri = experiment: Antibacterial activity against Proteus hauseri ATCC 13315 by broth microdilution method; type: functional; outline: as §1
Kocuria rhizophila = experiment: Antibacterial activity against Kocuria rhizophila ATCC 9341 by broth microdilution method; type: functional; settings: DC2201; outline: as §1
NCI-H460 [7] = experiment: Induction of apoptosis in human NCI-H460 cells assessed as live cells at 25 uM after 72 hrs by annexin-V/propidium iodide staining-based flow cytometric analysis (reference value: 98.3%); type: functional
NCI-H460 [8] = experiment: Induction of apoptosis in human NCI-H460 cells assessed as early apoptotic cells at 25 uM after 72 hrs by annexin-V/propidium iodide staining-based flow cytometric analysis (reference value: 0.3%); type: functional
NCI-H460 [9] = experiment: Induction of apoptosis in human NCI-H460 cells assessed as late apoptotic/necrotic cells at 25 uM after 72 hrs by annexin-V/propidium iodide staining-based flow cytometric analysis (reference value: 0.2%); type: functional
NCI-H460 [10] = experiment: Induction of apoptosis in human NCI-H460 cells assessed as dead cells at 25 uM after 72 hrs by annexin-V/propidium iodide staining-based flow cytometric analysis (reference value: 1.2%); type: functional
NCI-H460 [11] = experiment: Induction of apoptosis in multidrug resistant human NCI-H460 cells assessed as live cells at 25 uM after 72 hrs by annexin-V/propidium iodide staining-based flow cytometric analysis (reference value: 96.4%); type: functional
NCI-H460 [12] = experiment: Induction of apoptosis in multidrug resistant human NCI-H460 cells assessed as early apoptotic cells at 25 uM after 72 hrs by annexin-V/propidium iodide staining-based flow cytometric analysis (reference value: 1.1%); type: functional
NCI-H460 [13] = experiment: Induction of apoptosis in multidrug resistant human NCI-H460 cells assessed as late apoptotic/necrotic cells at 25 uM after 72 hrs by annexin-V/propidium iodide staining-based flow cytometric analysis (reference value: 1%); type: functional
NCI-H460 [14] = experiment: Induction of apoptosis in multidrug resistant human NCI-H460 cells assessed as dead cells at 25 uM after 72 hrs by annexin-V/propidium iodide staining-based flow cytometric analysis (reference value: 1.5%); type: functional
[15] = Induction of apoptosis in human HaCaT cells assessed as live cells at 25 uM after 72 hrs by annexin-V/propidium iodide staining-based flow cytometric analysis (reference value: 96.8%); type: cell-based; settings: read-out: Activity
HaCaT [16] = experiment: Induction of apoptosis in human HaCaT cells assessed as early apoptotic cells at 25 uM after 72 hrs by annexin-V/propidium iodide staining-based flow cytometric analysis (reference value: 0.2%); type: cell-based
HaCaT [17] = experiment: Induction of apoptosis in human HaCaT cells assessed as late apoptotic/necrotic cells at 25 uM after 72 hrs by annexin-V/propidium iodide staining-based flow cytometric analysis (reference value: 0.2%); type: cell-based
HaCaT [18] = experiment: Induction of apoptosis in human HaCaT cells assessed as dead cells at 25 uM after 72 hrs by annexin-V/propidium iodide staining-based flow cytometric analysis (reference value: 2.8%); type: cell-based
[19] = Selectivity ratio of IC30/IC50 for human HaCaT cells to IC30/IC50 for human NCI-H460 cells; type: ADME, cell-based; settings: HaCaT cells versus NCI-H460 cells; outline: as §3
[20] = Selectivity ratio of IC30/IC50 for human HaCaT cells to IC30/IC50 for multidrug resistant human NCI-H460 cells; type: ADME, cell-based; settings: HaCaT cells versus multidrug resistant NCI-H460 cells; outline: as §3
NCI-H460 [21] = experiment: Induction of superoxide anion generation in multidrug resistant human NCI-H460 cells at 25 uM after 72 hrs by DHE staining-based flow cytometric analysis relative to control; type: functional, cell-based
Outline: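 Seeded as for cell death (50,000 or 100,000 cells/well), treated 72 h at 25 µM, with CDDP 5 µM as control. Adherent cells trypsinized and loaded with 1 µM DHE for 30 min at 37 °C in the dark, then washed twice in PBS. Flow cytometry at ex 488/em 585 nm (FL2-H). Mean fluorescence intensity corrected for autofluorescence and compared with untreated control.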

Compound | MIC (Micrococcus luteus [1]) [µM] | MIC (Clostridium sporogenes) [µM] | MIC (Escherichia coli) [µM] | MIC (Salmonella enteritidis) [µM] | MIC (Pseudomonas aeruginosa) [µM] | MIC (Candida albicans) [µM] | MIC (Saccharomyces cerevisiae) [µM] | MIC (Aspergillus brasiliensis) [µM] | MIC (Staphylococcus aureus) [µM] | MIC (Bacillus spizizenii) [µM] | MIC (Micrococcus luteus [5]) [µM] | MIC (Proteus hauseri) [µM] | MIC (Kocuria rhizophila) [µM] | IC30 (NCI-H460 [2]) [µM] | pIC50 (NCI-H460 [2]) | IC30 (NCI-H460 [3]) [µM] | pIC50 (NCI-H460 [3]) | pIC50 (HaCaT [4]) | IC30 (HaCaT [4]) [µM] | other results
CCCCNC1=CC(=O)C=C(C[C@]2(C)[C@@H](C)CC[C@]3(C)C(C)=CCC[C@@H]23)C1=O |  |  |  |  |  |  |  |  |  |  |  |  |  | 9 | 4.80 | 3 | 5.22 | 4.80 | 11 | selectivity ratio (NCI-H460 [6]): <=1.5
CNC1=CC(=O)C(C(C)(C)C)=CC1=O | 831 (≈ 161 µg/mL) | 813 (≈ 157 µg/mL) | 104 (≈ 20.1 µg/mL) | 813 (≈ 157 µg/mL) | 1620 (≈ 313 µg/mL) | 1620 (≈ 313 µg/mL) | 1620 (≈ 313 µg/mL) | 51 (≈ 9.86 µg/mL) | 25 (≈ 4.83 µg/mL) | 813 (≈ 157 µg/mL) | 103 (≈ 19.9 µg/mL) | 813 (≈ 157 µg/mL) | 409 (≈ 79 µg/mL) | 34 | 4.20 | 31 | 4.24 | 4.55 | 17 | 
CCCCCCCCNC1=CC(=O)C(C(C)(C)C)=CC1=O | 4300 (≈ 1250 µg/mL) | 2150 (≈ 626 µg/mL) | 4300 (≈ 1250 µg/mL) | 2150 (≈ 626 µg/mL) | 2150 (≈ 626 µg/mL) | 4300 (≈ 1250 µg/mL) | 4300 (≈ 1250 µg/mL) | 2150 (≈ 626 µg/mL) | 4300 (≈ 1250 µg/mL) | 4300 (≈ 1250 µg/mL) | 2150 (≈ 626 µg/mL) | 2150 (≈ 626 µg/mL) | 4300 (≈ 1250 µg/mL) | 18 | 4.15 | 21 | 4.19 | < 4.00 | > 100 | Activity (NCI-H460 [7]): 80.9%; Activity (NCI-H460 [8]): 0.1%; Activity (NCI-H460 [9]): 1.7%; Activity (NCI-H460 [10]): 17.3%; Activity (NCI-H460 [11]): 83.9%; Activity (NCI-H460 [12]): 0.2%; Activity (NCI-H460 [13]): 1.9%; Activity (NCI-H460 [14]): 14%; viability at 72 h, 25 µM [15]: 93.8%; Activity (HaCaT [16]): 0%; Activity (HaCaT [17]): 0.5%; Activity (HaCaT [18]): 5.7%; selectivity ratio [19]: ≤ 1.5; selectivity ratio [20]: ≤ 1.5; Activity (NCI-H460 [21]): inactive

More lines, main results first:

MIC (Micrococcus luteus [1]) [µM] | MIC (Clostridium sporogenes) [µM] | MIC (Escherichia coli) [µM] | MIC (Salmonella enteritidis) [µM] | MIC (Pseudomonas aeruginosa) [µM] | MIC (Candida albicans) [µM] | MIC (Saccharomyces cerevisiae) [µM] | MIC (Aspergillus brasiliensis) [µM] | MIC (Staphylococcus aureus) [µM] | MIC (Bacillus spizizenii) [µM] | MIC (Micrococcus luteus [5]) [µM] | MIC (Proteus hauseri) [µM] | MIC (Kocuria rhizophila) [µM] | Compound | IC30 (NCI-H460 [2]) [µM] | pIC50 (NCI-H460 [2]) | IC30 (NCI-H460 [3]) [µM] | pIC50 (NCI-H460 [3]) | pIC50 (HaCaT [4]) | IC30 (HaCaT [4]) [µM] | other results
154 (≈ 36.2 µg/mL) | 1240 (≈ 291 µg/mL) | 9 (≈ 2.12 µg/mL) | 620 (≈ 146 µg/mL) | 620 (≈ 146 µg/mL) | 77 (≈ 18.1 µg/mL) | 154 (≈ 36.2 µg/mL) | 620 (≈ 146 µg/mL) | 9 (≈ 2.12 µg/mL) | 1240 (≈ 291 µg/mL) | 9 (≈ 2.12 µg/mL) |  |  | CCCCNC1=CC(=O)C=C(C(C)(C)C)C1=O | 4 | 4.85 | 4 | 4.89 | 4.96 | 7 | 
3 (≈ 1.76 µg/mL) | 26 (≈ 15.2 µg/mL) | 9 (≈ 5.27 µg/mL) | 14 (≈ 8.2 µg/mL) | 85 (≈ 49.8 µg/mL) |  |  |  | 19 (≈ 11.1 µg/mL) | 72 (≈ 42.2 µg/mL) | 14 (≈ 8.2 µg/mL) | 12 (≈ 7.03 µg/mL) | 3 (≈ 1.76 µg/mL) | NCC[C@H](O)C(=O)N[C@@H]1C[C@H](N)[C@@H](O[C@H]2O[C@H](CN)[C@@H](O)[C@H](O)[C@H]2O)[C@H](O)[C@H]1O[C@H]1O[C@H](CO)[C@@H](O)[C@H](N)[C@H]1O [AMIKACIN] |  |  |  |  |  |  | 
1620 (≈ 313 µg/mL) | 1620 (≈ 313 µg/mL) | 202 (≈ 39 µg/mL) | 1620 (≈ 313 µg/mL) | 3240 (≈ 626 µg/mL) | 1620 (≈ 313 µg/mL) | 3240 (≈ 626 µg/mL) | 103 (≈ 19.9 µg/mL) | 51 (≈ 9.86 µg/mL) | 1620 (≈ 313 µg/mL) | 202 (≈ 39 µg/mL) | 1620 (≈ 313 µg/mL) | 813 (≈ 157 µg/mL) | CNC1=CC(=O)C=C(C(C)(C)C)C1=O | 14 | 4.60 | 15 | 4.64 | 5.00 | 8 | 
